The source of these data is article PMC6586034 (Clinical Pharmacology in Drug Development, 2018).

The test system of one data set is major CYPs. The note with it: ref Ardea Biosciences, Inc., data on file; cited from earlier work.
The next data set has as its system uric acid. Nature of the data set: Urinary uric acid pharmacodynamics. The data set is classed as in vivo, human. The note with it: arithmetic mean (95%CI); for AeUR, % Change From baseline / CLUR, % Change From baseline / FEUA, % Change From baseline: day 7 of treatment vs day −1.
Data set [1] is classed as in vivo, human. A digest of the protocol: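 Urine was collected as total catch over 0–6, 6–12 and 12–24 h postdose on days 7 (alone), 14 (combination) and 21, under once-daily oral dosing in healthy men. Verinurad was measured by LC/MS/MS, linear 2.00–1000 ng/mL. Ae0-24, fe0-24 and CLR0-24 were derived. Log-transformed parameters were compared as geometric mean ratios with 90% CI using a mixed-effects model (treatment fixed, subject random).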

For the next data set, the system named is serum urate (sUA). The experiment in a line: Serum urate pharmacodynamics. The data set is classed as in vivo, human. The note with it: for Change in sUA at 24 hours: steady state, 24 hours postdose. The procedure, abridged: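 Healthy men were dosed orally once daily, each drug alone for 7 days, and serum was sampled predose to 24 h postdose on days 1, 7, 14 and 21. A central laboratory assayed serum urate. Baseline was the mean of all day −1 values. Maximum percentage change from baseline was taken per subject and averaged per group. A mixed-effects model used treatment as fixed effect, baseline as covariate and subject as random effect.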

Another data set concerns URAT1. The note with it: cited from earlier work; for URAT1 activity: metabolites of verinurad.
Another data set can be described thus: Safety/tolerability. The data set is classed as in vivo, human. The note with it: for Tolerability: multiple once-daily oral doses, alone or in combination, healthy adult males; for Subjects with an increase from baseline in serum creatinine (sCr): none had sCr ≥1.5 × baseline.
The format of data set [2] is in vivo, human. The note with it: for Tmax: male, human, plasma, po. A digest of the protocol:
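Healthy men (18–65 y, sUA ≥4.5 mg/dL) took oral doses once daily, about 30–35 min after a moderate-fat breakfast. […] Plasma was sampled predose to 24 h on days 7, 14 and 21. Acetonitrile precipitation with deuterated internal standard, then LC/MS/MS (LLOQ 0.100 ng/mL). Log GMRs (90% CI) for single agent vs day 14 came from a mixed-effects model.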

The format of data set [3] is in vivo, human. The note with it: febuxostat 80 mg + verinurad 2.5 mg.
The conditions of data set [4]: human; cited from earlier work.
Where [5] appears, read: VERU 2.5 mg once daily, Day 7 of Treatment (0 to 24 Hours).
Setting [6] is: VERU 2.5 mg + FBX 80 mg once daily oral, day 14, geometric mean.
The mark [7] stands for this setting: VERU 2.5 mg + FBX 80 mg once daily oral, day 14, mean (SD).
[8] abbreviates: VERU 2.5 mg once daily oral alone, day 7 or 21, geometric mean.
[9] abbreviates: VERU 2.5 mg once daily oral alone, day 7 or 21, mean (SD).
Setting [10] is: VERU 10 mg + FBX 40 mg once daily oral, day 14, geometric mean.
[11] abbreviates: VERU 10 mg + FBX 40 mg once daily oral, day 14, mean (SD).
[12] abbreviates: VERU 10 mg once daily oral alone, day 7 or 21, geometric mean.
Setting [13] is: VERU 10 mg once daily oral alone, day 7 or 21, mean (SD).
Setting [14] is: verinurad 2.5 mg once daily alone.
Where [15] appears, read: verinurad 10 mg once daily alone.
The mark [16] stands for this setting: verinurad 2.5 mg combined with febuxostat 80 mg vs alone.
Where [17] appears, read: febuxostat 40 mg once daily alone.
The mark [18] stands for this setting: febuxostat 80 mg once daily alone.

SMILES strings stand for the structures. “Also recorded” adds a separate entry of the source. Like-named read-outs stand apart in the source and are kept apart here.

The term Tmax denotes the time from dosing to the highest level.

As for `CC(C)(Sc1ccncc1-c1ccc(C#N)c2ccccc12)C(=O)O` [verinurad, Verinurad], the “Inhibition of the major CYPs” value with major CYPs was “does not inhibit”. For the same compound, the “AeUR (amount of uric acid recovered in urine)” value in the data set on uric acid (setting [5]) was 620 (485 to 755) mg. The “FEUA (fractional excretion of uric acid)” value with uric acid (setting [5]) was 7.55 (6.83 to 8.26) %. Besides, the figures for the “AeUR, % Change From baseline” value with uric acid (VERU 2.5 mg once daily) and with uric acid (VERU 10 mg once daily) were −21.0% and −17.0%, respectively. The “CLUR, % Change From baseline” value with uric acid (VERU 2.5 mg once daily) is 10.7 (−7.92 to 29.3) %; in the data set with uric acid (VERU 10 mg once daily), 65.8 (14.2, 117) %. In addition, the “FEUA, % Change From baseline” value in the data set with uric acid (VERU 2.5 mg once daily) turned out to be 17.2%; in the data set with uric acid (VERU 10 mg once daily), 105%. Moreover, the “Ae0-24 of verinurad (excreted unchanged in urine)” value in data set [1] (setting [6]) was 30.0 [21.6‐41.6] μg; in data set [1] (VERU 2.5 mg + FBX 80 mg once daily oral, day 14, geometric mean, listed as VERU), 30.0 µg; in data set [1] (setting [7]), 32.3 (12.2) μg; in data set [1] (setting [8]), 21.2 [14.8‐30.5] μg; in [1] (VERU 2.5 mg once daily oral alone, day 7 or 21, geometric mean, listed as VERU), 21.2 µg; in data set [1] (setting [9]) it was 23.3 (10.1) μg. Besides, the “Ae0-24 of verinurad (excreted unchanged in urine)” value is 97.6 µg in data set [1] (setting [10]), 106 (44.2) μg in data set [1] (setting [11]), 86.8 µg in data set [1] (setting [12]) and 97.2 (49.7) μg in data set [1] (setting [13]). Further, the CLR0-24 of verinurad in data set [1] (setting [6]) is listed as 14.4 mL/min; in data set [1] (setting [7]), 15.4 (5.97) mL/min; in data set [1] (setting [8]), 13.6 mL/min; in [1] (setting [9]), 15.1 (7.29) mL/min; in [1] (setting [10]) it was 15.2 mL/min; in data set [1] (setting [11]), 16.2 (5.43) mL/min. Besides, the results for the CLR0-24 of verinurad in data set [1] (setting [12]) and in data set [1] (setting [13]) were 12.4 mL/min and 13.6 (5.04) mL/min, respectively. Further, the fe0-24 of verinurad in data set [1] (setting [6]) is given as 1.20%; in data set [1] (setting [7]) it was 1.29 (0.490) %; in [1] (setting [8]) it was 0.849%; in data set [1] (setting [9]) it was 0.932 (0.405) %; in [1] (setting [10]), 0.976%; in [1] (setting [11]), 1.06 (0.442) %. The fe0-24 of verinurad in data set [1] (setting [12]) was 0.868%; in [1] (setting [13]), 0.972 (0.497) %. Also, the “Increase in Ae0-24 of verinurad” value in [1] (verinurad 2.5 mg in the presence of febuxostat 80 mg vs alone) was 41%. Moreover, the “Maximal reduction in serum urate” value is recorded as 38% with serum urate (sUA) (setting [14]) and 56% in the data set with serum urate (sUA) (setting [15]). Besides, the “Mean maximal change from baseline in sUA at steady state” value (from here on “Mean maximal change from baseline”) with serum urate (sUA) (setting [14]) is given as −37.8%; in the data set on serum urate (sUA) (setting [15]), −56.3%. For the same compound, the “Change in sUA at 24 hours” value is on record as −19.9% in the data set with serum urate (sUA) (setting [14]) and −38.0% in the data set on serum urate (sUA) (setting [15]). For the same compound, the “Potency in inhibiting URAT1” value in the data set with URAT1 was “high potency”. Also, in the data set “Safety/tolerability”, the Tolerability entry is on record as “generally well tolerated”. The “Subjects with an increase from baseline in serum creatinine (sCr)” value (“Subjects with an increase from baseline” below) was 3 subjects in “Safety/tolerability” (verinurad 2.5 mg) and 2 subjects in the data set “Safety/tolerability” (verinurad 10 mg). In addition, the “Subjects with mild headache (only AE considered possibly related to verinurad)” value in the data set “Safety/tolerability” (verinurad 10 mg-alone group, resolved without treatment) is recorded as 1 subject. Further, the Tmax was determined as 4 h in [2] (2.5 mg) and 2.75 h in data set [2] (10 mg). The “Effect of febuxostat 40 mg on plasma exposure / PK parameters of verinurad 10 mg” value in data set [2] (once-daily co-administration, healthy males) was “no effect; also recorded: unaffected; also recorded: not influenced”. Besides, the “Increase in AUC0-24 of verinurad” value in [2] (setting [16]) came to 33%. Moreover, the “Increase in Cmax of verinurad” value in [2] (setting [16]) is reported as 25%. In addition, the “Effect on Tmax of verinurad” value in data set [2] (verinurad 2.5 mg in the presence of febuxostat 80 mg) is listed as “remained unchanged”.
Turning to `Cc1nc(-c2ccc(OCC(C)C)c(C#N)c2)sc1C(=O)O` [febuxostat, Febuxostat, reference compound], in the data set on uric acid (FBX 40 mg once daily), the “AeUR, % Change From baseline” value is −64.1%; the “CLUR, % Change From baseline” value was −34.4 (−45.3 to −23.5) %; the “FEUA, % Change From baseline” value is recorded as −24.5%. Also, in the data set on uric acid (FBX 80 mg once daily), the “AeUR, % Change From baseline” value is reported as −72.4%; the “CLUR, % Change From baseline” value is reported as −42.0 (−50.8 to −33.2) %; the “FEUA, % Change From baseline” value is on record as −35.2%. Moreover, in the data set on serum urate (sUA) (setting [17]), the “Maximal reduction in serum urate” value is on record as 49%, the “Mean maximal change from baseline” value is −49.1% and the “Change in sUA at 24 hours” value is given as −36.9%. Moreover, in the data set on serum urate (sUA) (setting [18]), the “Maximal reduction in serum urate” value came to 57%, the “Mean maximal change from baseline” value is recorded as −57.5% and the “Change in sUA at 24 hours” value is on record as −45.4%. For the same compound, the “Subjects with an increase from baseline” value in “Safety/tolerability” (febuxostat 40 mg) is reported as 1 subjects. Moreover, the “Subjects with an increase from baseline” value in “Safety/tolerability” (febuxostat 80 mg) is on record as 2 subjects. Also, the Tolerability entry in “Safety/tolerability” is “generally well tolerated”. In addition, the “Effect on Tmax of febuxostat” value in data set [3] is given as “remained unchanged”.
Consider `CC(C)(Sc1ccncc1-c1ccc(C#N)c2ccccc12)C(=O)OC1OC(C(=O)O)C(O)C(O)C1O` (stereo not shown) [M1], for which the “Circulating level in blood relative to verinurad” value in [4] is “equimolar to verinurad”. In addition, the URAT1 activity result with URAT1 is “devoid of URAT1 activity”.
`CC(C)(Sc1cc[n+]([O-])cc1-c1ccc(C#N)c2ccccc12)C(=O)OC1OC(C(=O)O)C(O)C(O)C1O` (stereo not shown) [M8]: the “Circulating level in blood relative to verinurad” value in data set [4] is reported as “equimolar to verinurad”. The URAT1 activity result in the data set on URAT1 is listed as “devoid of URAT1 activity”.
